Source: publication PMC8526772 (The Journal of Biological Chemistry, 2021)
Where a chain is given by its changes, count along the chain named.

Tests used:
Assay in all cases: fluorescence-binding assay
JHAMT2 = molecular target: T1, JHAMT2 (Bombyx mori, UniProt A0A8M0FGR8)
T1 sequence (A0A8M0FGR8 1-267): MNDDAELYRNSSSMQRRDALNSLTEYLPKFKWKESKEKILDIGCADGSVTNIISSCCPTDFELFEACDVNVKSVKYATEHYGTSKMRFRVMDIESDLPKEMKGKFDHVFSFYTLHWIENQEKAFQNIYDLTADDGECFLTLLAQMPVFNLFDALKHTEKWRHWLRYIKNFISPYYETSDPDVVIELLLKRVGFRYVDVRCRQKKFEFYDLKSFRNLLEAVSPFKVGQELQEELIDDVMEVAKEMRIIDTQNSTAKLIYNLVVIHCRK
Procedure, shortened: (§1)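 Intrinsic tryptophan fluorescence quenching used 2 μM recombinant B. mori JHAMT (wild type or point mutant) in 20 mM Tris-HCl pH 8.0, 200 mM NaCl, equilibrated 2 min at 25 °C. Ligand was titrated at final 0–1.5 mM SAM (cofactor binding) or 0–0.1 mM FA (substrate binding). Excitation was 280 nm with emission recorded 300–450 nm. Kd was fitted from quenching data as mean ± s.d. of n = 3.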

JHAMT1 = molecular target: T2, JHAMT1 (Bombyx mori, UniProt Q767F1)
T2 sequence (Q767F1 1-278): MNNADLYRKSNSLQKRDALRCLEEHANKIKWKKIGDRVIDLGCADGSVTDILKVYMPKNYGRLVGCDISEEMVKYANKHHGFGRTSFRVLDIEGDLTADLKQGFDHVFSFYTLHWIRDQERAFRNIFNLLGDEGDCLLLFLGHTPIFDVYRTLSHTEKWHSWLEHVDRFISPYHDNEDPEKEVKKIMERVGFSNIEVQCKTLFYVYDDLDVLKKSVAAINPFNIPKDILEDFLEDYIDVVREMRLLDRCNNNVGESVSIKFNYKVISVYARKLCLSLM
Procedure, shortened: as §1

JHAMT1-D^91A = molecular target: T3, JHAMT1-D^91A (Bombyx mori, UniProt Q767F1, D91A)
T3 sequence (Q767F1 1-278 D91A): T2 sequence (Q767F1 1-278) with D91A
Procedure, shortened: as §1

JHAMT2-T^113A = molecular target: T4, JHAMT2-T^113A (Bombyx mori, UniProt A0A8M0FGR8, T113A)
T4 sequence (A0A8M0FGR8 1-267 T113A): T1 sequence (A0A8M0FGR8 1-267) with T113A
Procedure, shortened: as §1

JHAMT1-T^112A = molecular target: T5, JHAMT1-T^112A (Bombyx mori, UniProt Q767F1, T112A)
T5 sequence (Q767F1 1-278 T112A): T2 sequence (Q767F1 1-278) with T112A
Procedure, shortened: as §1

JHAMT2-D^92A = molecular target: T6, JHAMT2-D^92A (Bombyx mori, UniProt A0A8M0FGR8, D92A)
T6 sequence (A0A8M0FGR8 1-267 D92A): T1 sequence (A0A8M0FGR8 1-267) with D92A
Procedure, shortened: as §1

**Q.** C[S+](CC[C@H](N)C(=O)[O-])C[C@H]1O[C@@H](n2cnc3c(N)ncnc32)[C@H](O)[C@@H]1O (stereo partly drawn) [SAM, S-adenosyl-L-methionine] was tested. Which Kd (JHAMT2) did it give?
**A.** 42.6 ± 5.83 µM

**Q.** And the Kd (JHAMT1)?
**A.** 38.7 ± 3.42 µM

**Q.** What about the Kd (JHAMT1-D^91A) of the same molecule?
**A.** 229 ± 18.1 µM

**Q.** What about the Kd (JHAMT2-T^113A) of the same molecule?
**A.** 144 ± 9.91 µM

**Q.** What about the Kd (JHAMT1-T^112A) of the same molecule?
**A.** 191 ± 12.7 µM

**Q.** What about the Kd (JHAMT2-D^92A) of the same molecule?
**A.** 261 ± 18.1 µM
